Source: ChEMBL document CHEMBL3861977, “Effects of Oleanane-Type Triterpene Saponins from the Leaves of Eleutherococcus senticosus in an Axonal Outgrowth Assay” (J Nat Prod, 2016)
Activity calls are given as the source filed them. No cut-off for these calls is given here.

tested on: Cortical neurone; test: Inhibition of amyloid beta (25 to 35)-induced neuronal degeneration in ddY mouse embryo cortical neurons assessed as restoration of axonal outgrowth by measuring length of phosphorylated neurofilament-H-positive neurites at 10 uM treated 3 days post amyloid beta (25 to 35) stimulation measured after 4 days by fluorescent microscopic analysis; format: functional
In short: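 Cortical neurons from E14 ddY mouse embryos, plated on poly-D-lysine (5 μg/mL) in neurobasal medium with 12% horse serum, switched to 2% B-27 medium 3−12 h later, 37 °C, 10% CO2. Day 3: 10 μM Aβ25−35 (pre-aggregated 4 days at 37 °C) for 3 days. Then Aβ removed; 10 μM isolate, 0.1% DMSO vehicle or NGF 10 ng/mL for 4 days. Fixed in 4% PFA, stained for pNF-H and DAPI, pNF-H-positive neurite length measured; 10−79 photos per treatment, Dunnett's test.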

Q: `C[C@@H]1O[C@@H](O[C@H]2[C@H](O)[C@@H](O)[C@H](OC[C@H]3O[C@@H](OC(=O)[C@]45CCC(C)(C)C[C@H]4C4=CC[C@@H]6[C@@]7(C)CC[C@H](O[C@@H]8OC[C@H](O)[C@H](O)[C@H]8O)C(C)(C)[C@@H]7CC[C@@]6(C)[C@]4(C)CC5)[C@H](O)[C@@H](O)[C@@H]3O)O[C@@H]2CO)[C@H](O)[C@H](O)[C@H]1O` was tested. Which inhibition did it give?
A: Active

Q: How did the inhibition turn out when `C[C@@H]1O[C@@H](O[C@H]2[C@H](O[C@H]3CC[C@@]4(C)[C@@H](CC[C@]5(C)[C@@H]4CC=C4[C@@H]6CC(C)(C)CC[C@]6(C(=O)O[C@@H]6O[C@H](CO[C@@H]7O[C@H](CO)[C@@H](O[C@@H]8O[C@@H](C)[C@H](O)[C@@H](O)[C@H]8O)[C@H](O)[C@H]7O)[C@@H](O)[C@H](O)[C@H]6O)CC[C@]45C)[C@]3(C)CO)OC[C@H](O)[C@@H]2O)[C@H](O)[C@H](O)[C@H]1O` was run?
A: Active

Q: With `C=C1CC[C@]2(C(=O)O[C@@H]3O[C@H](CO[C@@H]4O[C@H](COC(C)=O)[C@@H](O[C@@H]5O[C@@H](C)[C@H](O)[C@@H](O)[C@H]5O)[C@H](O)[C@H]4O)[C@@H](O)[C@H](O)[C@H]3O)CC[C@]3(C)C(=CC[C@@H]4[C@@]5(C)CC[C@H](O[C@@H]6OC[C@H](O)[C@H](O)[C@H]6O[C@@H]6O[C@H](CO)[C@@H](O)[C@H](O)[C@H]6O)C(C)(C)[C@@H]5CC[C@]43C)[C@@H]2C1` as the molecule, how does the inhibition read?
A: Active

Q: How did the inhibition turn out when `C[C@@H]1O[C@@H](O[C@H]2[C@H](O[C@H]3CC[C@]4(C)[C@H]5CC=C6[C@@H]7C[C@](C)(C=O)CC[C@]7(C(=O)O[C@@H]7O[C@H](CO[C@@H]8O[C@H](CO)[C@@H](O[C@@H]9O[C@@H](C)[C@H](O)[C@@H](O)[C@H]9O)[C@H](O)[C@H]8O)[C@@H](O)[C@H](O)[C@H]7O)CC[C@@]6(C)[C@]5(C)CC[C@H]4C3(C)C)OC[C@H](O)[C@@H]2O)[C@H](O)[C@H](O)[C@H]1O` was run?
A: Active

Q: `CC(=O)OC[C@H]1O[C@@H](OC[C@H]2O[C@@H](OC(=O)[C@]34CCC(C)(C)C[C@H]3C3=CC[C@@H]5[C@@]6(C)CC[C@H](O[C@@H]7OC[C@H](O)[C@H](O)[C@H]7O[C@@H]7O[C@H](CO)[C@@H](O)[C@H](O)[C@H]7O)C(C)(C)[C@@H]6CC[C@@]5(C)[C@]3(C)CC4)[C@H](O)[C@@H](O)[C@@H]2O)[C@H](O)[C@@H](O)[C@@H]1O[C@@H]1O[C@@H](C)[C@H](O)[C@@H](O)[C@H]1O` was tested. Which inhibition did it give?
A: Active

Q: For `CC(=O)OC[C@H]1O[C@@H](OC[C@H]2O[C@@H](OC(=O)[C@]34CC[C@@](C)(CO)C[C@H]3C3=CC[C@@H]5[C@@]6(C)CC[C@H](O[C@@H]7OC[C@H](O)[C@H](O)[C@H]7O[C@@H]7O[C@@H](C)[C@H](O)[C@@H](O)[C@H]7O)C(C)(C)[C@@H]6CC[C@@]5(C)[C@]3(C)CC4)[C@H](O)[C@@H](O)[C@@H]2O)[C@H](O)[C@@H](O)[C@@H]1O[C@@H]1O[C@@H](C)[C@H](O)[C@@H](O)[C@H]1O`, which inhibition is on record?
A: Active

Q: With `C=C1CC[C@]2(C(=O)O[C@@H]3O[C@H](CO[C@@H]4O[C@H](COC(C)=O)[C@@H](O[C@@H]5O[C@@H](C)[C@H](O)[C@@H](O)[C@H]5O)[C@H](O)[C@H]4O)[C@@H](O)[C@H](O)[C@H]3O)CC[C@]3(C)C(=CC[C@@H]4[C@@]5(C)CC[C@H](O[C@@H]6OC[C@H](O)[C@H](O)[C@H]6O)C(C)(C)[C@@H]5CC[C@]43C)[C@@H]2C1` as the molecule, how does the inhibition read?
A: Active

Q: With `CC(=O)OC[C@H]1O[C@@H](OC[C@H]2O[C@@H](OC(=O)[C@]34CC[C@@](C)(C=O)C[C@H]3C3=CC[C@@H]5[C@@]6(C)CC[C@H](O[C@@H]7OC[C@H](O)[C@H](O)[C@H]7O[C@@H]7O[C@@H](C)[C@H](O)[C@@H](O)[C@H]7O)C(C)(C)[C@@H]6CC[C@@]5(C)[C@]3(C)CC4)[C@H](O)[C@@H](O)[C@@H]2O)[C@H](O)[C@@H](O)[C@@H]1O[C@@H]1O[C@@H](C)[C@H](O)[C@@H](O)[C@H]1O` as the molecule, how does the inhibition read?
A: Active

Q: Which inhibition does the source give for `C=C1CC[C@]2(C(=O)O[C@@H]3O[C@H](CO[C@@H]4O[C@H](COC(C)=O)[C@@H](O[C@@H]5O[C@@H](C)[C@H](O)[C@@H](O)[C@H]5O)[C@H](O)[C@H]4O)[C@@H](O)[C@H](O)[C@H]3O)CC[C@]3(C)C(=CC[C@@H]4[C@@]5(C)CC[C@H](O[C@@H]6OC[C@H](O)[C@H](O)[C@H]6O[C@@H]6O[C@@H](C)[C@H](O)[C@@H](O)[C@H]6O)C(C)(C)[C@@H]5CC[C@]43C)[C@@H]2C1` here?
A: Active

Q: `CC(=O)OC[C@H]1O[C@@H](OC[C@H]2O[C@@H](OC(=O)[C@]34CCC(C)(C)C[C@H]3C3=CC[C@@H]5[C@@]6(C)CC[C@H](O[C@@H]7OC[C@H](O)[C@H](O)[C@H]7O[C@@H]7O[C@@H](C)[C@H](O)[C@@H](O)[C@H]7O)C(C)(C)[C@@H]6CC[C@@]5(C)[C@]3(C)CC4)[C@H](O)[C@@H](O)[C@@H]2O)[C@H](O)[C@@H](O)[C@@H]1O[C@@H]1O[C@@H](C)[C@H](O)[C@@H](O)[C@H]1O` was tested. Which inhibition did it give?
A: Active

Q: How did the inhibition turn out when `C[C@@H]1O[C@@H](O[C@H]2[C@H](O)[C@@H](O)[C@H](OC[C@H]3O[C@@H](OC(=O)[C@]45CC[C@@](C)(C=O)C[C@H]4C4=CC[C@@H]6[C@@]7(C)CC[C@H](O[C@@H]8OC[C@H](O)[C@H](O)[C@H]8O)C(C)(C)[C@@H]7CC[C@@]6(C)[C@]4(C)CC5)[C@H](O)[C@@H](O)[C@@H]3O)O[C@@H]2CO)[C@H](O)[C@H](O)[C@H]1O` was run?
A: Active

Q: With `CC(=O)OC[C@H]1O[C@@H](OC[C@H]2O[C@@H](OC(=O)[C@]34CC[C@@](C)(C(=O)O)C[C@H]3C3=CC[C@@H]5[C@@]6(C)CC[C@H](O[C@@H]7OC[C@H](O)[C@H](O)[C@H]7O[C@@H]7O[C@@H](C)[C@H](O)[C@@H](O)[C@H]7O)C(C)(C)[C@@H]6CC[C@@]5(C)[C@]3(C)CC4)[C@H](O)[C@@H](O)[C@@H]2O)[C@H](O)[C@@H](O)[C@@H]1O[C@@H]1O[C@@H](C)[C@H](O)[C@@H](O)[C@H]1O` as the molecule, how does the inhibition read?
A: Active

Q: For `C[C@@H]1O[C@@H](O[C@H]2[C@H](O[C@H]3CC[C@]4(C)[C@H]5CC=C6[C@@H]7CC(C)(C)CC[C@]7(C(=O)O[C@@H]7O[C@H](CO[C@@H]8O[C@H](CO)[C@@H](O[C@@H]9O[C@@H](C)[C@H](O)[C@@H](O)[C@H]9O)[C@H](O)[C@H]8O)[C@@H](O)[C@H](O)[C@H]7O)CC[C@@]6(C)[C@]5(C)CC[C@H]4C3(C)C)OC[C@H](O)[C@@H]2O)[C@H](O)[C@H](O)[C@H]1O`, which inhibition is on record?
A: Active

Q: How did the inhibition turn out when `CC(=O)OC[C@H]1O[C@@H](OC[C@H]2O[C@@H](OC(=O)[C@]34CC[C@@](C)(C(=O)O)C[C@H]3C3=CC[C@@H]5[C@@]6(C)CC[C@H](O[C@@H]7OC[C@H](O)[C@H](O)[C@H]7O)C(C)(C)[C@@H]6CC[C@@]5(C)[C@]3(C)CC4)[C@H](O)[C@@H](O)[C@@H]2O)[C@H](O)[C@@H](O)[C@@H]1O[C@@H]1O[C@@H](C)[C@H](O)[C@@H](O)[C@H]1O` was run?
A: Active

Q: With `C[C@@H]1O[C@@H](O[C@H]2[C@H](O)[C@@H](O)[C@H](OC[C@H]3O[C@@H](OC(=O)[C@]45CCC(C)(C)C[C@H]4C4=CC[C@@H]6[C@@]7(C)CC[C@H](O[C@@H]8OC[C@H](O)[C@H](O[C@@H]9O[C@H](CO)[C@@H](O)[C@H](O)[C@H]9O)[C@H]8O)C(C)(C)[C@@H]7CC[C@@]6(C)[C@]4(C)C[C@@H]5O)[C@H](O)[C@@H](O)[C@@H]3O)O[C@@H]2CO)[C@H](O)[C@H](O)[C@H]1O` as the molecule, how does the inhibition read?
A: Active

Q: How did the inhibition turn out when `C=C1CC[C@]2(C(=O)O[C@@H]3O[C@H](CO[C@@H]4O[C@H](CO)[C@@H](O[C@@H]5O[C@@H](C)[C@H](O)[C@@H](O)[C@H]5O)[C@H](O)[C@H]4O)[C@@H](O)[C@H](O)[C@H]3O)CC[C@]3(C)C(=CC[C@@H]4[C@@]5(C)CC[C@H](O[C@@H]6OC[C@H](O)[C@H](O)[C@H]6O[C@@H]6O[C@@H](C)[C@H](O)[C@@H](O)[C@H]6O)C(C)(C)[C@@H]5CC[C@]43C)[C@@H]2C1` was run?
A: Active
